Laboratory results from ChEMBL document CHEMBL3627671, “Novel derivatives of nitro-substituted salicylic acids: Synthesis, antimicrobial activity and cytotoxicity” (Bioorg Med Chem, 2015).
≈ marks a conversion by molar mass, not a printed value.

How the values were obtained:
[1] = tested on: Trichosporon asahii; experiment: Antifungal activity against Trichosporon asahii 1188 after 48 hrs by microdilution broth method; format: functional; conditions: Trichosporon asahii, 1188, 48 h
Summary of the method: (§1)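 CLSI M27-A3 broth microdilution in RPMI 1640 with glutamine, buffered to pH 7.0 with MOPS; DMSO diluent. Yeast inoculum 5 × 10^3 ± 0.2 CFU/mL. Moulds grown on Sabouraud agar 3–10 days before spore harvest, final inoculum 0.5-5 × 10^4 CFU/mL, checked in a Bürker chamber. Incubated dark, humid, 35 °C, read at 24 and 48 h visually and at 540 nm. MIC taken as ≥80% (yeasts) or ≥50% (filamentous) growth reduction versus control.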

[2] = tested on: Trichosporon asahii; experiment: Antifungal activity against Trichosporon asahii 1188 after 24 hrs by microdilution broth method; format: functional; conditions: Trichosporon asahii, 1188, 24 h; summary of the method: as §1
[3] = tested on: Candida albicans; experiment: Antifungal activity against Candida albicans ATCC 44859 after 48 hrs by microdilution broth method; format: functional; conditions: ATCC 44859, 48 h; summary of the method: as §1
[4] = tested on: Aspergillus fumigatus; experiment: Antifungal activity against Aspergillus fumigatus 231 after 24 hrs by microdilution broth method; format: functional; conditions: Aspergillus fumigatus, 231, 24 h; summary of the method: as §1
[5] = tested on: Staphylococcus epidermidis; experiment: Antibacterial activity against Staphylococcus epidermidis H 6966/08 after 48 hrs by microdilution broth method; format: functional; conditions: H 6966/08, 48 h
Summary of the method: (§2)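 Mueller-Hinton broth microdilution (modified M07-A07), pH 7.4 (±0.2). Compounds dissolved in DMSO, tested at final 500 to 0.49 µmol/L. Inoculum in sterile water matched to 0.5 McFarland. Incubated in the dark, humid atmosphere, 35 °C, read at 24 and 48 h visually and at 540 nm. MIC taken as ≥95% growth reduction (IC95) versus control.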

[6] = tested on: Pseudomonas aeruginosa; experiment: Antibacterial activity against Pseudomonas aeruginosa CCM 1961 after 24 hrs by microdilution broth method; format: functional; conditions: CCM 1961, 24 h; summary of the method: as §2
[7] = tested on: Mycobacterium avium; experiment: Antimycobacterial activity against Mycobacterium avium 330/80 after 14 days; format: functional; conditions: 330/80, 336 h
[8] = Selectivity index, ratio of CI50 for human HepG2 cells to MIC100 for Mycobacterium tuberculosis H37Rv 331/88
[9] = tested on: Trichophyton mentagrophytes; experiment: Antifungal activity against Trichophyton mentagrophytes 445 after 24 hrs by microdilution broth method; format: functional; conditions: Trichophyton mentagrophytes, 445, 24 h
[10] = tested on: Mycobacterium kansasii; experiment: Antimycobacterial activity against Mycobacterium kansasii 235/80 after 21 days; format: functional; conditions: 235/80, 504 h
Summary of the method: (§3)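 Šula's semisynthetic medium micromethod at 37 °C, read after 7, 14 and 21 days. The 1.0 McFarland suspension was diluted 10^-4. MIC determined. 6509/96 is a clinical isolate.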

[11] = tested on: Klebsiella pneumoniae; experiment: Antibacterial activity against Klebsiella pneumoniae D 11750/08 after 24 hrs by microdilution broth method; format: functional; conditions: D 11750/08, 24 h; summary of the method: as §2
[12] = tested on: Klebsiella pneumoniae; experiment: Antibacterial activity against ESBL-positive Klebsiella pneumoniae J 14368/08 after 48 hrs by microdilution broth method; format: functional; conditions: J 14368/08, 48 h; summary of the method: as §2
[13] = tested on: Lichtheimia corymbifera; experiment: Antifungal activity against Absidia corymbifera 272 after 24 hrs by microdilution broth method; format: functional; conditions: Lichtheimia corymbifera, 272, 24 h; summary of the method: as §1
[14] = tested on: Nakaseomyces glabratus; experiment: Antifungal activity against Candida glabrata 20/I after 24 hrs by microdilution broth method; format: functional; summary of the method: as §1
[15] = tested on: Staphylococcus aureus; experiment: Antibacterial activity against Staphylococcus aureus CCM 4516/08 after 24 hrs by microdilution broth method; format: functional; conditions: CCM 4516/08, 24 h
[16] = tested on: Nakaseomyces glabratus; experiment: Antifungal activity against Candida glabrata 20/I after 48 hrs by microdilution broth method; format: functional; summary of the method: as §1
[17] = tested on: Staphylococcus aureus; experiment: Antibacterial activity against methicillin-resistant Staphylococcus aureus H 5996/08 after 48 hrs by microdilution broth method; format: functional; conditions: H 5996/08, 48 h
[18] = tested on: Candida albicans; experiment: Antifungal activity against Candida albicans ATCC 44859 after 24 hrs by microdilution broth method; format: functional; conditions: ATCC 44859, 24 h; summary of the method: as §1
[19] = tested on: Enterococcus sp.; experiment: Antibacterial activity against Enterococcus sp. J 14365/08 after 24 hrs by microdilution broth method; format: functional; conditions: J 14365/08, 24 h; summary of the method: as §2
[20] = tested on: Enterococcus sp.; experiment: Antibacterial activity against Enterococcus sp. J 14365/08 after 48 hrs by microdilution broth method; format: functional; conditions: J 14365/08, 48 h; summary of the method: as §2
[21] = tested on: Mycobacterium avium; experiment: Antimycobacterial activity against Mycobacterium avium 330/80 after 21 days; format: functional; conditions: 330/80, 504 h
[22] = tested on: Aspergillus fumigatus; experiment: Antifungal activity against Aspergillus fumigatus 231 after 48 hrs by microdilution broth method; format: functional; conditions: Aspergillus fumigatus, 231, 48 h; summary of the method: as §1
[23] = tested on: Trichophyton mentagrophytes; experiment: Antifungal activity against Trichophyton mentagrophytes 445 after 48 hrs by microdilution broth method; format: functional; conditions: Trichophyton mentagrophytes, 445, 48 h
[24] = tested on: Lichtheimia corymbifera; experiment: Antifungal activity against Absidia corymbifera 272 after 48 hrs by microdilution broth method; format: functional; conditions: Lichtheimia corymbifera, 272, 48 h; summary of the method: as §1
[25] = tested on: Pichia kudriavzevii; experiment: Antifungal activity against Candida krusei E28 after 48 hrs by microdilution broth method; format: functional; conditions: E28, 48 h; summary of the method: as §1
[26] = tested on: Mycobacterium tuberculosis; experiment: Antimycobacterial activity against Mycobacterium tuberculosis H37Rv 331/88 after 21 days; format: functional; conditions: H37Rv 331/88, 504 h
[27] = tested on: Staphylococcus aureus; experiment: Antibacterial activity against methicillin-resistant Staphylococcus aureus H 5996/08 after 24 hrs by microdilution broth method; format: functional; conditions: H 5996/08, 24 h
[28] = tested on: Mycobacterium kansasii; experiment: Antimycobacterial activity against Mycobacterium kansasii 235/80 after 7 days; format: functional; conditions: 235/80, 168 h; summary of the method: as §3
[29] = tested on: Mycobacterium kansasii; experiment: Antimycobacterial activity against Mycobacterium kansasii 6509/96 after 21 days; format: functional; conditions: 6509/96, 504 h; summary of the method: as §3
[30] = tested on: Pseudomonas aeruginosa; experiment: Antibacterial activity against Pseudomonas aeruginosa CCM 1961 after 48 hrs by microdilution broth method; format: functional; conditions: CCM 1961, 48 h; summary of the method: as §2
[31] = tested on: Escherichia coli; experiment: Antibacterial activity against Escherichia coli CCM4517 after 48 hrs by microdilution broth method; format: functional; conditions: CCM4517, 48 h; summary of the method: as §2
[32] = tested on: Mycobacterium kansasii; experiment: Antimycobacterial activity against Mycobacterium kansasii 6509/96 after 7 days; format: functional; conditions: 6509/96, 168 h; summary of the method: as §3
[33] = tested on: Pichia kudriavzevii; experiment: Antifungal activity against Candida krusei E28 after 24 hrs by microdilution broth method; format: functional; conditions: E28, 24 h; summary of the method: as §1
[34] = tested on: Mycobacterium kansasii; experiment: Antimycobacterial activity against Mycobacterium kansasii 235/80 after 14 days; format: functional; conditions: 235/80, 336 h; summary of the method: as §3
[35] = tested on: Escherichia coli; experiment: Antibacterial activity against Escherichia coli CCM4517 after 24 hrs by microdilution broth method; format: functional; conditions: CCM4517, 24 h; summary of the method: as §2
[36] = tested on: Staphylococcus aureus; experiment: Antibacterial activity against Staphylococcus aureus CCM 4516/08 after 48 hrs by microdilution broth method; format: functional; conditions: CCM 4516/08, 48 h
[37] = tested on: Klebsiella pneumoniae; experiment: Antibacterial activity against Klebsiella pneumoniae D 11750/08 after 48 hrs by microdilution broth method; format: functional; conditions: D 11750/08, 48 h; summary of the method: as §2
[38] = tested on: HepG2; experiment: Cytotoxicity against human HepG2 cells after 24 hrs […]; format: cell-based; conditions: HepG2, 24 h
[39] = tested on: Klebsiella pneumoniae; experiment: Antibacterial activity against ESBL-positive Klebsiella pneumoniae J 14368/08 after 24 hrs by microdilution broth method; format: functional; conditions: J 14368/08, 24 h; summary of the method: as §2
[40] = tested on: Mycobacterium tuberculosis; experiment: Antimycobacterial activity against Mycobacterium tuberculosis H37Rv 331/88 after 14 days; format: functional; conditions: H37Rv 331/88, 336 h
[41] = tested on: Mycobacterium kansasii; experiment: Antimycobacterial activity against Mycobacterium kansasii 6509/96 after 14 days; format: functional; conditions: 6509/96, 336 h; summary of the method: as §3
[42] = tested on: Candida tropicalis; experiment: Antifungal activity against Candida tropicalis 156 after 48 hrs by microdilution broth method; format: functional; conditions: Candida tropicalis, 156, 48 h; summary of the method: as §1
[43] = tested on: Staphylococcus epidermidis; experiment: Antibacterial activity against Staphylococcus epidermidis H 6966/08 after 24 hrs by microdilution broth method; format: functional; conditions: H 6966/08, 24 h; summary of the method: as §2
[44] = tested on: Candida tropicalis; experiment: Antifungal activity against Candida tropicalis 156 after 24 hrs by microdilution broth method; format: functional; conditions: Candida tropicalis, 156, 24 h; summary of the method: as §1

With `O=C(Nc1cccc(C(F)(F)F)c1)c1ccc([N+](=O)[O-])cc1O` the MIC [1] was 250 µM (≈ 81.6 µg/mL), the MIC [2] was 62.5 µM (≈ 20.4 µg/mL) and the MIC [3] was greater than 500 µM. For the same compound, the MIC [4] was 500 µM (≈ 163 µg/mL), the MIC [5] was 7.81 µM (≈ 2.55 µg/mL) and the MIC [6] was greater than 500 µM. The MIC [7] was 62.5 µM (≈ 20.4 µg/mL), the “Selectivity Index” value [8] was 0.35 and the MIC [9] was greater than 500 µM. For the same compound, the MIC [10] was 16 µM (≈ 5.22 µg/mL), the MIC [11] was 500 µM (≈ 163 µg/mL) and the MIC [12] was greater than 500 µM. The MIC [13] was 500 µM (≈ 163 µg/mL), the MIC [14] was greater than 500 µM and the MIC [15] was 3.9 µM (≈ 1.27 µg/mL). The MIC [16] was greater than 500 µM, the MIC [17] was 1.95 µM (≈ 0.636 µg/mL) and the MIC [18] was greater than 500 µM. For the same compound, the MIC [19] was 250 µM (≈ 81.6 µg/mL), the MIC [20] was 500 µM (≈ 163 µg/mL) and the MIC [21] was 62.5 µM (≈ 20.4 µg/mL). For the same compound, the MIC [22] was greater than 500 µM, the MIC [23] was greater than 500 µM and the MIC [24] was greater than 500 µM. It also gave an MIC [25] greater than 500 µM, an MIC [26] of 8 µM (≈ 2.61 µg/mL) and an MIC [27] of 1.95 µM (≈ 0.636 µg/mL). The MIC [28] was 8 µM (≈ 2.61 µg/mL), the MIC [29] was 16 µM (≈ 5.22 µg/mL) and the MIC [30] was greater than 500 µM. The MIC [31] was 500 µM (≈ 163 µg/mL), the MIC [32] was 8 µM (≈ 2.61 µg/mL) and the MIC [33] was 250 µM (≈ 81.6 µg/mL). The MIC [34] was 16 µM (≈ 5.22 µg/mL), the MIC [35] was 500 µM (≈ 163 µg/mL) and the MIC [36] was 3.9 µM (≈ 1.27 µg/mL). It also gave an MIC [37] of 500 µM (≈ 163 µg/mL), an IC50 [38] of 2800 nM and an MIC [39] greater than 500 µM. The MIC [40] was 8 µM (≈ 2.61 µg/mL), the MIC [41] was 16 µM (≈ 5.22 µg/mL) and the MIC [42] was greater than 500 µM. It also gave an MIC [43] of 1.95 µM (≈ 0.636 µg/mL) and an MIC [44] greater than 500 µM.
